# Rows were chosen to be rich in hits. Some 1.5% of all compounds tested hit in one or more screens of this group.
# CSN deneddyl inh = CSN deneddylation inhibition | Q92905 | Purified CSN, SCF-Nedd8-OG deneddylation, fluorescence polarization | inhibition, % at 12.5 µM | 360,000 tested, 0.38% active | AID 651999;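 active = pattern-corrected inhibition above about 35%, with an unprinted fluorescence ratio check between 0.5 and 1.5, limit read from the data, passing the limit was not always enough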;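 also: 0% = enzyme with substrate and 100% = substrate without enzyme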
#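 Test system: Human Csn5 produced in HEK293T cells | Compound: 12.5 µM single point | Times: 90 min, room temperature | Signal: Fluorescence polarization readout | Read-out basis: % inhibition of substrate cleavage by Csn5 | Controls: no-enzyme wells high, enzyme-with-substrate wells low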
# HNF4A DNA FP = change in binding of human HNF4 alpha to DNA. AID 1224865. P41235. 360,000 tested, 0.3% active. HNF4a-FITC DNA binding, fluorescence polarization, 1 h. activity change, % at 10 µM; in the data active = activity change above about 30%, passing the limit was not always enough
# Target sequence (P41235 whole entry, looked up): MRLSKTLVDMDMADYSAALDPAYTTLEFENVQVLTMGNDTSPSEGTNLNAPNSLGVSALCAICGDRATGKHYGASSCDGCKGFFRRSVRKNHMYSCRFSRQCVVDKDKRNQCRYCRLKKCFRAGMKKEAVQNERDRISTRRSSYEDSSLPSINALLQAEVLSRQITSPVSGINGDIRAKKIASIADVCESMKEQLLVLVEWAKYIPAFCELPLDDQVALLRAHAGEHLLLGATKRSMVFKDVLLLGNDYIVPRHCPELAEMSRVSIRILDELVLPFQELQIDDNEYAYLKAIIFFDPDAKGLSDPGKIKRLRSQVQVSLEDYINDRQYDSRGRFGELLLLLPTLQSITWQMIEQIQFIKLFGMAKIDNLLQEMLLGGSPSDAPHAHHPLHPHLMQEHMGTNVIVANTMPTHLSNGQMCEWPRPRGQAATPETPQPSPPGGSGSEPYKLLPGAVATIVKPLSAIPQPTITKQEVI
# TPT1 inhibitor = blocks Candida albicans tRNA 2'-phosphotransferase; recombinant caTPT1, FP RNA substrate dephosphorylation; AID 1962; inhibition, % at 5 µM; 300,000 tested, 0.81% active;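 active = inhibition above the mean of all tested compounds plus 3 SD, set per screening campaign, cut at about 24% in these data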;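 also: plate controls were DMSO alone for no effect and ferristatin control at 100 nM for full effect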
# Rpn11 inh = inhibitors of human proteasome Rpn11; AID 588493; O00487; inhibition, % at 20 µM; 360,000 tested, 0.59% active; human 26S proteasome, Ub4-pepOG fluorescence polarization; 20S core pre-blocked with epoxomicin;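 active = inhibition at 20 µM, scaled to each plate's controls, above about 33%, limit read from the data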
# Rpn11 inh conf = confirmation of human proteasome Rpn11 inhibitors | shares compounds with Rpn11 inh | purified human 26S proteasome, Ub4-pepOG fluorescence polarization; proteasome pretreated with epoxomicin | inhibition, % at 20 µM | 1,900 tested, 29% active
# MMP-2 counter = blocks human MMP-2, flagging nonselective RPN11 hits. shares compounds with Rpn11 inh. recombinant MMP-2, FRET peptide cleavage fluorescence. 1,900 tested, 4% active. inhibition, % at 20 µM;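 also: human MMP-2 activated beforehand with APMA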
# Thrombin inh = blocks bovine thrombin, flagging nonselective RPN11 hits | shares compounds with Rpn11 inh | bovine thrombin cleavage of Ub4-pepOG, fluorescence polarization | inhibition, % at 20 µM | 1,900 tested, 13% active;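 active = mean inhibition at least 40% at 20 µM, or signal 3 deviations below plate average, so some actives read negative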;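 also: plate controls were thrombin with DMSO for no effect and buffer wells lacking thrombin for full effect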
# Numbers without * were called inactive; / = not tested or not shown; + = active, no number. Rule as the data show it, unless noted: active = inhibition above about 40%; inactive = the rest.
SMILES,CSN deneddyl inh,HNF4A DNA FP,TPT1 inhibitor,Rpn11 inh,Rpn11 inh conf,MMP-2 counter,Thrombin inh
Cc1nn(-c2ccccc2)c(Cl)c1/C=N/NC(=O)c1cccc(S(=O)(=O)N2CCCC2)c1,14,34,2,40*,28,31,-10
O=C(/C=C/c1ccco1)Nc1ccc(-c2nc3ccccc3[nH]2)cc1,5,66*,-1,56*,5,-2,-35
NC(=O)CC(NC(=O)Cc1ccc(Br)cc1)c1ccc(NCCc2ccc(Cl)cc2)c([N+](=O)[O-])c1 (centres undefined),10,18,/,45*,33,5,-1
O=C(NCCCN1CCCCCC1)c1ccc2c(Cl)c3c(nc2c1)CCCC3,10,0,-4,75*,-15,21,-25
Cc1cccn2c(=O)c(C=NCCO)c(Nc3ccc(Cl)cc3)nc12,/,/,-1,/,/,/,/
COc1cc(/C=C2/SC(=S)N(CC(=O)O)C2=O)ccc1OC(=O)c1ccco1,10,29,5,45*,19,-8,15
CCN1C(=O)C(=O)N(CC(=O)Nc2cccc(C(F)(F)F)c2)C1=O,-2,2,/,1,/,/,/
Cc1cccc(NC(=O)c2cc(Cl)ccc2[N+](=O)[O-])c1,2,20,3,73*,-8,-47,-4
O=C(NCc1ccc(Cl)cc1)c1ccc(OCC2CCCO2)cc1 (centres undefined),1,-7,-2,37*,-3,-17,-10
COC(=O)c1ccc(C)c(NC(=O)CSc2sc3c(O)cc(=O)[nH]c3c2C#N)c1,13,-19,5,44*,24,24,-5
CN(C(=O)CSc1nnc(-c2ccco2)n1C)C1CCCCC1,1,-2,/,-2,/,/,/
COc1ccccc1NC(=O)CSc1ccc(-c2ccc(-n3cccn3)cc2)nn1,4,3,-3,97*,117*,-13,3
C=CCn1cc(C(=O)NCCCN(CC)CC)c(=O)c2cc(S(=O)(=O)N3CCC(C)CC3)ccc21,-1,2,-2,-1,/,/,/
COc1cccc(OC)c1C(=O)NCCN1CCN(C(=O)c2c(OC)cccc2OC)CC1,-1,-3,-4,134*,-2,-14,-17
O=C(NCc1ccc(F)cc1)c1cccc2c1C(=O)c1ccc(N3CCOCC3)cc1S2(=O)=O,11,23,/,45*,54*,-11,30
COCCOC(=O)C1=C(C)NC(=O)NC1c1c(OC)ncnc1OC (centres undefined),3,-1,2,164*,-11,-6,-10
CC(=O)N1N=C(c2cccc(NS(C)(=O)=O)c2)CC1c1ccc2c(c1)OCO2 (centres undefined),-4,-1,3,-4,/,/,/
COC(=O)c1c(C)[nH]c(C(=O)COC(=O)Cn2cc(C(F)(F)F)ccc2=O)c1C,2,-3,/,-7,/,/,/
COc1ccc(S(=O)(=O)N2CCN(C(=O)CSC(=S)N3CCCC3)CC2)cc1,-1,1,/,3,/,/,/
Nc1ccc2c(c1)C(=NO)c1cc([N+](=O)[O-])ccc1-2,18,52*,/,44*,12,-3,7
COc1ccccc1NC(=O)CCN1C(=O)C2C3CCC(C3)C2C1=O (centres undefined),-3,-1,-2,8,/,/,/
Nc1c(C(=O)NCCN2CCOCC2)c2nc3ccccc3nc2n1CCc1ccccc1,11,2,4,32*,5,8,-7
Cc1ccc(S(=O)(=O)N2CCCC2C(=O)Nc2nc3ccccc3s2)cc1 (centres undefined),-2,-21,4,31*,-14,0,-19
COc1cc(/C=C2/SC(=NCc3ccccc3)N(Cc3ccccc3)C2=O)ccc1O,6,4,16,6,/,/,/
CCC(=O)NCc1cc(-c2nn(C)c(=O)c3ccccc23)ccc1C,-3,1,1,-17,/,/,/
SMILES,CSN deneddyl inh,HNF4A DNA FP,TPT1 inhibitor,Rpn11 inh,Rpn11 inh conf,MMP-2 counter,Thrombin inh
CC(C)c1ccc(/C=C(\NC(=O)c2ccccc2)C(=O)NCCCn2ccnc2)cc1,-1,-2,2,-13,/,/,/
Cc1ccccc1CN1CC2=C(CCN(Cc3ccccc3)C2=O)N2CCN=C12,4,7,/,13,/,/,/
COC(=O)c1ccc(C23CC4(C2)[C@H](CN(Cc2cccnc2)[C@@H]4c2ccccc2)C3c2ccccc2)cc1 (some centres undefined),4,12,6,44*,24,2,20
COc1cccc(NC(=O)CN(C)C(=O)c2c(C)noc2C)c1,-4,0,/,-2,/,/,/
COc1cc(OC)cc(C(=O)N[C@H](C(=O)OCC(=O)N2CCN(S(=O)(=O)c3ccc(C)cc3)CC2)C(C)C)c1,0,5,/,1,/,/,/
NC(=O)C(=O)N/N=C/c1c2ccccc2cc2ccccc12,77,106,-2,41*,12,-31,-9
C[C@@H](c1ccccc1)N1C[C@@H](COCc2ccccc2)Oc2cc(N3CCC[C@@H]3CO)ccc2S1(=O)=O,2,7,/,/,/,/,/
CC1(C)CC(=O)C(C=NCC2CCN(C(=O)Cc3ccccc3)CC2)=C(O)C1,0,237,-2,137*,93*,3,-8
CN(C)CCCNc1nc2cc(-c3ccc4c(ccn4C)c3)sc2c(=O)n1C,8,5,/,39*,18,7,-15
Cc1ccc2nc(NCCCO)[nH]c2c1,-1,-5,-3,41*,-11,-35,-19
CSc1nc(-c2ccccc2)cc(C(F)(F)F)c1C#N,1,3,-2,-8,/,/,/
CN(c1ccccc1)S(=O)(=O)c1cccc(NC(=O)c2ccc(Cl)c([N+](=O)[O-])c2)c1,0,1,/,-6,/,/,/
NS(=O)(=O)c1ccc2nc(NC(=O)Nc3ccc(F)cc3)sc2c1,23,43*,10,67*,33,1,23
COc1ccc(-n2ccc(=O)c(C(=O)Nc3ccc(S(=O)(=O)Nc4nccs4)cc3)n2)cc1,-1,3,0,48*,2,68*,19
O=c1cc(N2CCc3ccccc3C2)[nH]c(=O)n1Cc1ccc(F)cc1,5,2,-1,56*,-2,-26,-13
CCOC(=O)c1c(NC(=O)C2=C(C)NC(=S)NC2c2ccc(F)cc2F)sc(C)c1C (centres undefined),-12,-1,-1,38*,-14,11,-20
Cc1nnc(SCc2nc3scc(-c4ccccc4)c3c(=O)[nH]2)s1,13,17,14,43*,42*,-2,32
Cc1ccc2c(C)c(C(=O)N3CCCC(C(N)=O)C3)oc2c1C (centres undefined),1,0,/,0,/,/,/
CCO/C=C1/C(=O)N(c2ccc(OC)cc2)C(=O)c2ccccc21,12,4,1,12,/,/,/
O=C(CN(Cc1ccc(F)cc1)C(=O)CCC(=O)Nc1ccccn1)NCCc1ccccc1,3,2,-1,4,/,/,/
